# Rows were chosen to be rich in hits. Some 3.1% of all compounds tested hit in one or more screens of this group.
# GPR7 antag: blocks human GPR7 receptor signaling; GPR7-expressing cells, fluorescence antagonist assay; inhibition, % at 4.4 µM; hit rate 1.1% among 290,000; AID 1861; in the data active means inhibition above about 16%, passing the limit was not always enough;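 further: cells stimulated with the agonist NPW; 0% = agonist with vehicle and 100% = vehicle without agonist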
# Target sequence (P48145 whole entry, looked up): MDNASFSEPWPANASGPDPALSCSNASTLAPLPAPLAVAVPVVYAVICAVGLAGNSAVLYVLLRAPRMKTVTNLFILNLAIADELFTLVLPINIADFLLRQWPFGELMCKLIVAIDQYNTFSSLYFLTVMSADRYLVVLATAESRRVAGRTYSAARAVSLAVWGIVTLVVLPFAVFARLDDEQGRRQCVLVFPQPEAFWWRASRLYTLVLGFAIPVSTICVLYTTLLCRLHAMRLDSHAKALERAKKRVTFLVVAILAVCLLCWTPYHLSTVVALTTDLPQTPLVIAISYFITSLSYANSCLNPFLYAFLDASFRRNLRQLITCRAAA
# GalR3 antag: blocks the human galanin receptor 3 | hit rate 0.44% among 360,000 | O60755 | inhibition, % at 3 µM | HEK293 GalR3-CNG cAMP membrane potential fluorescence; galR3 body fused to GalR1 C-terminus | AID 651719;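 active means inhibition above the screen-wide average plus 3 SD, cut at about 13% in these data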;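 further: forskolin and galanin both at EC90 stimulate the cells; cAMP rise reported by CNG channel membrane potential dye signal; 0% = forskolin plus galanin with DMSO and 100% = forskolin alone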
# Target sequence (O60755 1-299 limits assumed): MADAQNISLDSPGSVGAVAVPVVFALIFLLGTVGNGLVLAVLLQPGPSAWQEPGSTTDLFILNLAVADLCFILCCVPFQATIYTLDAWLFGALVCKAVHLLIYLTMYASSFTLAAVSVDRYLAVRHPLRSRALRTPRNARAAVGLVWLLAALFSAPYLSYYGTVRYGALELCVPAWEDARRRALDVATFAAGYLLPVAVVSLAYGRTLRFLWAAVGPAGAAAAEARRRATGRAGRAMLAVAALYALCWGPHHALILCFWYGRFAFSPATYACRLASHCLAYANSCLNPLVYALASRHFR
# CHO parental Ca: signal in parental CHO cells, OX1R antagonist counter-screen | hit rate 0.63% among 330,000 | inhibition, % at 5.6 µM | parental CHO-K1, ATP-induced calcium, Fluo-8 fluorescence;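 active means inhibition above that plate's mean sample inhibition plus 3 SD, cut at about 26% in these data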;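 further: 0% = ATP-challenged DMSO wells and 100% = DMSO wells without ATP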
#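 Test system: untransfected parental CHO cell line. Compound: one dose, 5.6 µM nominal. Detection: intracellular calcium via Fluo-8 no-wash fluorescent dye. Measure: % inhibition. Benchmarks: ATP-challenged DMSO wells low, unchallenged DMSO wells high.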
# OX1R antag-1: OX1R (human) antagonism | hit rate 1.8% among 330,000 | inhibition, % at 6.6 µM | O43613 | OX1R-expressing cells, FRET antagonist read-out; in the data active means inhibition mostly above about 38%, no sharp cut-off; inactive means mostly below about 40%;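 further: 0% = agonist challenge alone and 100% = reference antagonist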
# OX1R antag-2: antagonists of human orexin 1 receptor. O43613. CHO/OX1R cells, Fluo-8 calcium fluorescence, orexin A. inhibition, % at 5 µM. hit rate 0.43% among 330,000;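 active means inhibition above its plate's threshold, mean inhibition of all tested compounds on the plate plus 3 SD, cut at about 37% in these data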;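 further: 0% = orexin A challenge wells and 100% = SB-334867-A antagonist wells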
# Numbers without * were called inactive; . = not tested or not shown.
SMILES,GPR7 antag,GalR3 antag,CHO parental Ca,OX1R antag-1,OX1R antag-2
S=C1NCN(CC2CC2)CN1,.,-7,.,.,.
COc1ccc(CN(CC2CCC(C(=O)O)CC2)C(=S)Nc2cc(Cl)ccc2OC)cc1 (stereo not drawn),-15,-3,-19,17,-27
COC(=O)c1ccc2nc(-c3ccco3)c(Cc3ccccc3OC)n2c1,.,0,.,.,.
Cc1ccc(S(=O)(=O)c2cn(C)c3cc(N4CCN(C)CC4)c(F)cc3c2=O)c(C)c1,-9,-10,-3,0,-2
CC(Sc1nnc(Cc2ccccc2)o1)C(=O)NC1(C#N)CCCCC1 (stereo not drawn),.,-5,-14,-2,-25
COc1cccc(=O)c2c(C)oc(C)c12,19*,2,-18,30,-14
Cc1cc2nc3c(=O)n(CCc4ccccc4)c(=O)[nH]c3nc2cc1N,-1,1,30,16,18
S=C(NCc1ccc2c(c1)OCO2)Nc1ccc2nsnc2c1,8,-3,32,40,53*
O=C(C1CCCN(S(=O)(=O)c2cccc3nsnc23)C1)N1CCCCCC1 (stereo not drawn),-15,0,-14,36,1
CC1(C)OC(=O)C2=C(C[C@@H](CCOCc3ccccc3)O[C@H]2c2ccc(F)cc2)O1,.,-7,.,.,.
COc1ccc(-c2cn3cc(C(=O)NN)ccc3n2)cc1,-21,-1,54*,27,57*
CCCSc1nc(N)c(C#N)c(-c2ccc(C)cc2)c1C#N,-7,-7,41*,17,5
CC(C)(C)OC(=O)N1CCC[C@H]1C(=O)NCc1ccc(F)cc1F,.,0,.,.,.
CC(C)c1ccc(S(=O)(=O)Nc2ccc(SC(F)F)cc2)cc1,-8,-4,42*,-2,-11
CCc1cc2c(nc1CC)CCCN2C,.,-3,.,.,.
COc1ccc(-c2n(CC(=O)OC3CC(C)CCC3C(C)C)c3ccccc3[n+]2C)cc1 (stereo not drawn),93*,-4,.,.,.
O=C(NCc1ccco1)C1CCN(C(=O)c2cc3sccc3n2Cc2ccc(Cl)cc2)CC1,11,-7,37*,14,69*
O=C(N/N=C/c1ccc([N+](=O)[O-])s1)c1ccncc1,3,.,-4,72*,-4
CCOC(=O)c1sc(NC(=O)CN2C(=O)NC3(CCCCCCC3)C2=O)c(C(=O)OCC)c1C,0,-3,-12,1,-11
CCN(CC)c1ccc(NC(=O)c2cc3c(OC)cccc3[nH]2)cc1,-30,-12,-25,40*,-6
Cc1ccc(C(=O)Nc2ccc(N3CCN(C)CC3)cc2)cc1C,-6,-10,-21,-10,-32
COC(=O)c1cccc(-n2c(C)cc(O)cc2=O)c1,.,-8,.,.,.
Cc1cccc(-n2c(SCC(=O)NCc3ccc4c(c3)OCO4)nc3ccccc3c2=O)c1,-6,-5,-10,40*,-11
O=C(NCc1ccco1)C1CCN(C(=O)c2ccc([N+](=O)[O-])cc2)CC1,-15,-2,2,53*,4
COc1cccc(C2NC(=S)N(Cc3ccccc3)C(C)=C2C(C)=O)c1 (stereo not drawn),.,-8,.,.,.
SMILES,GPR7 antag,GalR3 antag,CHO parental Ca,OX1R antag-1,OX1R antag-2
O=C(Nc1cc([N+](=O)[O-])ccc1C(=O)NCCN1CCOCC1)c1ccccc1,-11,1,-10,75*,-6
CC1CN(S(=O)(=O)c2cc(C(=O)N(CCc3ccccc3)Cc3ccccc3)ccc2Cl)CC(C)O1 (stereo not drawn),.,-2,-16,24,-27
O=C(NCc1ccc(C(F)(F)F)cc1)c1ccc(-c2ccc(F)c(F)c2)c2ccoc12,.,-6,.,.,.
Cc1ccc(NC(=O)CN2C(=O)S/C(=C\c3cc(Cl)c(OCC(=O)O)c(Cl)c3)C2=O)cc1,-9,-5,4,3,4
Cc1cccc(C)c1NC(=O)CNC(=O)c1ccc(COc2ccccc2)o1,.,-4,-16,11,-15
Cc1cc(NC(=O)COC(=O)C2CCC(=O)N2)c([N+](=O)[O-])cc1C (stereo not drawn),-6,-5,-2,61*,-10
CC(C)NC(=O)N(C)C[C@@H]1OCc2cnnn2CCCC(=O)N([C@H](C)CO)C[C@@H]1C,.,-5,.,.,.
C=CCNC(=O)c1cc2c(=O)n3cc(C)ccc3nc2nc1NCC1CCCO1 (stereo not drawn),-8,.,7,47*,-9
OC(C#CCCN1CCCCC1)(c1ccccc1)C1CCCCC1 (stereo not drawn),12,-4,-5,4,-13
CCN(CC)CCn1c2ccccc2c2nc3ccccc3nc21,-5,-11,-11,67*,-2
O=C(NNC(=O)C1CC1)c1cc2cc3ccccc3nc2s1,-9,-2,5,54*,-17
Cc1cc(NC(=O)CSc2nnc(Cc3cccn3C)n2CCc2ccccc2)no1,11,1,-21,6,-23
COc1cc(OC)cc(C(=O)NCCN2C(=O)S/C(=C\c3cccs3)C2=O)c1,-14,-3,7,35*,-7
Nc1n[nH]c2cc(=O)n(-c3ccc(Cl)cc3)nc12,-9,0,-7,46*,-1
CCC(CC)c1nnc(NC(=O)C2CC(=O)N(C3CCCC3)C2)s1 (stereo not drawn),-4,-9,-3,4,-15
CC(=O)CSc1ccc(-c2nc3cc(C)c(C)cc3[nH]2)cn1,-2,-5,-13,40,-20
O=C(C[C@H]1C=C[C@@H](NC(=O)c2ccncc2)[C@@H](CO)O1)NCC1CC1,.,-3,.,.,.
O=[N+]([O-])c1cnccc1Nc1ccccc1,-2,-6,-2,58*,-7
CC(OC(=O)c1cc(S(=O)(=O)N(C)c2ccccc2)ccc1Cl)C(=O)Nc1ccc2c(c1)OCCO2 (stereo not drawn),-6,0,-5,46*,-16
CCCC(=O)Nc1ccc(-c2cn3cccnc3n2)cc1,-11,-10,-1,19,-5
O=C(OCn1ncc(Cl)c(Cl)c1=O)c1ccccc1Cl,2,-2,17,15,-4
CC(=O)c1nn(-c2ccccc2)cc1C(=O)c1ccc(Br)cc1,-14,-4,40*,11,10
C=C1N(C)c2cc([N+](=O)[O-])c(N)cc2C1(C)C,-7,-5,-8,56*,-22
CCCCOC(=O)CSCC(=O)N1N=C(c2cccs2)CC1c1ccc(F)cc1 (stereo not drawn),0,-5,29*,3,-13
COc1ccc(N2CCN(c3ncnc4c3[nH]c3ccccc34)CC2)cc1,8,-5,75*,89*,71*
O=C(NCc1ccccc1)[C@@H]1CCCN1C(=O)[C@H]1CCCN1C(=O)c1c(F)cccc1F,.,-3,.,.,.
CC1(C)CC(=O)C=C(c2cccc3c2oc2ccccc23)C1,.,-5,-9,29,-46
CCOc1cc(CNCCO)cc(Br)c1OCc1ccccc1,15,-14,-7,15,8
COC(=O)c1ccc(N)c2c(N)ccc(C(=O)OC)c12,.,-8,.,.,.
O=C(Nc1cccc([N+](=O)[O-])c1)Nc1cccc([N+](=O)[O-])c1,-10,-4,34*,45,-11
